Data set [1] can be described thus: Rate constant (Kobs) obtained from IR spectroscopy.
Data set [2] is described as follows: Geometrical mean of MIC calculated from MIC values for Escherichia coli NIHJ JC-2 and Klebsiella pneumoniae SRL-1. In kind it is functional. In outline: (§1)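 Agar dilution on sensitivity test agar with serial twofold antibiotic dilutions. Overnight tryptosoy broth cultures of E. coli NIHJ JC-2 and K. pneumoniae SRL-1 were diluted to about 10^6 cells/mL in the same broth, and one loopful was inoculated. Plates were incubated at 37 °C for 18–20 h. MIC was the lowest concentration inhibiting visible growth. The value is the geometric mean of the two strains' MICs.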

The nature of data set [3]: Geometrical mean of MIC calculated from MIC values for Escherichia coli NIHJ JC-2 and Klebsiella pneumoniae SRL-1. In kind it is functional. Summed up:
as §1

Data set [4] can be described thus: Dissociation constant (Kobs) obtained from IR spectroscopy; f = Not detected. In kind it is physicochemical.

`O=C(Cc1cccs1)[N-]C1C(=O)N2C(C(=O)[O-])=C(C[n+]3ccccc3)CSC12.[Na+]` (stereo not given): in data set [1], the “10^2 kobsd (h^-1)” value is given as 47.3 obs.
For `CC(=O)OCC1=C(C(=O)[O-])N2C(=O)C(NC(=O)Cc3cccs3)C2SC1.[Na+]` (stereo not given), the “10^2 kobsd (h^-1)” value in data set [1] stood at 11.1 hr-1. Further, in data set [2], the MIC is 25 µg/mL.
Regarding `O=C(Cc1ccccc1)NC1C(=O)N2C(C(=O)[O-])=C(Cl)CSC12.[Na+]` (stereo not given), in data set [1], the “10^2 kobsd (h^-1)” value is 15.2 hr-1. The MIC in data set [2] was 12.5 µg/mL.
Take `CS(=O)(=O)OC1=C(C(=O)[O-])N2C(=O)C(NC(=O)Cc3ccccc3)C2SC1.[Na+]` (stereo not given): the “10^2 kobsd (h^-1)” value in data set [1] is 46.5 hr-1. Besides, in data set [2], the MIC was 8.84 µg/mL.
The corresponding values for `O=C(Cc1ccccc1)NC1C(=O)N2C(C(=O)[O-])=CCSC12.[Na+]` (stereo not given) are 3.1 hr-1 and 8.85 µg/mL.
For the compound `COC1=C(C(=O)[O-])N2C(=O)C(NC(=O)Cc3ccccc3)C2SC1.[Na+]` (stereo not given), in data set [3], the MIC is 17.7 µg/mL. For the same compound, the Log k result in data set [4] is given as “Not detected”.
As to `CCOC(=O)CC1=C(C(=O)[O-])N2C(=O)C(NC(=O)Cc3ccccc3)C2SC1.[Na+]` (stereo not given), the “10^2 kobsd (h^-1)” value in data set [1] is given as 1.82 hr-1. Moreover, the MIC in data set [2] was greater than 100 µg/mL.
On to `CC1=C(C(=O)[O-])N2C(=O)C(NC(=O)Cc3ccccc3)C2SC1.[Na+]` (stereo not given), for which the “10^2 kobsd (h^-1)” value in data set [1] is 1.36 hr-1. In addition, the MIC in data set [2] was 70.7 µg/mL.

The values above are taken from ChEMBL document CHEMBL1122539, “3-Substituent effect and 3-methylene substituent effect on the structure-reactivity relationship of 7 beta-(acylamino)-3-cephem-4-carboxylic acid derivatives studied by carbon-13 and IR spectroscopies” (J Med Chem, 1984).
